B1: tRNA (parent)
chain: CUCUCGGUAGCCAAGUUGGUUUAAGGCGCAAGACUUUAAUUUAUCACUACGAAAUCUUGAGAUCGGGCGUUCGACUCGCCCCCGGGAGAUUUUUUCCUCGAGCAA

Drawing on the RNAGym collection of RNA variant scans (doi:10.1101/gad.245936.114), this text covers nonsense suppression for 167 variants.

Variants at the floor of the assay were thinned out.

Variants of B1 are the subject of this data set. Kind of data set: nonsense suppression (GFP-seq) (ratio to wild type); higher = more function; SUP4oc tRNA, yeast GFP reporter sort-seq. Put shortly: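 Each variant's nonsense suppression (GFPSEQ) is a cell-share-weighted bin median GFP/RFP relative to the unmutated parent tRNA. Yeast with genome-integrated tRNA variants from a ~3% random-mutation library, a galactose-driven GFP ochre reporter and RFP were grown in raffinose/galactose medium with 80 mg/L adenine, then sorted into GFP/RFP bins for Illumina sequencing. Variants needed ≥100 reads and ≥30 cells.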
As to G65A G78C, the nonsense suppression was not above 0.026.

G65A G78A: the nonsense suppression worked out at 0.0493.

With G73A A89C, the nonsense suppression came to 0.0768.

Regarding U63C C81U, the nonsense suppression was determined as 0.142.

Regarding A74U G78A, the nonsense suppression was found to be 0.0557.

Regarding A60C G73U, the nonsense suppression was determined as 0.049.

For A60C G73C, the nonsense suppression turned out to be 0.0519.

For the variant A60U A87G, the nonsense suppression came out at 1.02.

As to U76C A87G, the nonsense suppression worked out at 0.932.

Take A62U U63C: the nonsense suppression is not above 0.026.

On to U70C A74G A87C, for which the nonsense suppression is not above 0.026.

On to G66U C75A, for which the nonsense suppression is 0.704.

As for U76A G85U, the nonsense suppression was 0.0588.

On to G61C C77U, for which the nonsense suppression was found to be 0.0267.

Consider G61C C77G, for which the nonsense suppression worked out at 0.0296.

C72U C80A A87C: the nonsense suppression came out at 0.714.

As for U76A A87G, the nonsense suppression was determined as 0.0534.

For G61U C75G, the nonsense suppression came out at 1.08.

As for A74U G84C, the nonsense suppression is not above 0.026.

In the case of C68G U70C, the nonsense suppression is not above 0.026.

U63A G78A: the nonsense suppression was 0.06.

As for A60G G86U, the nonsense suppression was 0.0427.

As for U63A C75G, the nonsense suppression was 1.13.

For the variant G66A C75U, the nonsense suppression amounted to 0.368.

On to G66A C75A, for which the nonsense suppression came to 1.18.

As to C68A C75A, the nonsense suppression was 0.0286.

Turning to C72G G88U, the nonsense suppression is not above 0.026.

U63C U76C: the nonsense suppression is 0.693.

Turning to G66U C79A, the nonsense suppression is not above 0.026.

On to U63A G85A, for which the nonsense suppression came to 1.09.

Regarding U63A G85U, the nonsense suppression was 0.23.

With A60U G73A, the nonsense suppression amounted to 0.222.

With A60G C81U, the nonsense suppression came to 0.0488.

On to C68U C83G, for which the nonsense suppression is not above 0.026.

As to C64U C81A, the nonsense suppression is not above 0.026.

In the case of U71G C72U, the nonsense suppression is not above 0.026.

Take U63G G67A: the nonsense suppression turned out to be 0.0444.

As for G61A G85U, the nonsense suppression stood at 0.429.

With C68U, the nonsense suppression was 1.05.

As for G61C G67A, the nonsense suppression stood at 0.0647.

For the variant A74G C81G, the nonsense suppression is not above 0.026.

Take G67A G85U: the nonsense suppression worked out at 0.0862.

Regarding G61C C79U, the nonsense suppression was 0.202.

Consider U63G G84C, for which the nonsense suppression was determined as 0.0283.

As for U63C A74G, the nonsense suppression came to 0.0264.

With G69C A89G, the nonsense suppression is not above 0.026.

Consider A62G C80U C81G, for which the nonsense suppression was not above 0.026.

On to A62G C75G, for which the nonsense suppression was determined as 0.205.

With A62G C75A, the nonsense suppression was 0.219.

In the case of C75A G85A, the nonsense suppression came out at 1.05.

With G67A U76A G85U, the nonsense suppression was not above 0.026.

On to U63G G66U G84A, for which the nonsense suppression is not above 0.026.

C68U U71C: the nonsense suppression came out at 0.0274.

Turning to U63A, the nonsense suppression was found to be 1.05.

On to U63G, for which the nonsense suppression was 1.14.

As for U63C, the nonsense suppression amounted to 1.05.

Turning to A60C G84C, the nonsense suppression came out at 0.0911.

As for A60U U71G, the nonsense suppression is not above 0.026.

A62G G65C: the nonsense suppression was not above 0.026.

As for A74G G78C, the nonsense suppression stood at 0.0343.

A74G G78U: the nonsense suppression was 0.0279.

On to G61A G67A G73C, for which the nonsense suppression is not above 0.026.

As to G61C U63G, the nonsense suppression turned out to be 0.12.

In the case of G61C U63C, the nonsense suppression was found to be 0.196.

For the variant A62C C64G, the nonsense suppression is not above 0.026.

As to A60G G85U, the nonsense suppression amounted to 0.138.

Consider A60G G85C, for which the nonsense suppression came out at 0.119.

On to A60G G85A, for which the nonsense suppression amounted to 1.16.

On to A60G C75A, for which the nonsense suppression amounted to 0.976.

With G65U G86A, the nonsense suppression is not above 0.026.

On to U63C G78U, for which the nonsense suppression amounted to 0.0499.

On to G61C G85C, for which the nonsense suppression stood at 0.045.

For the variant G66A C72G, the nonsense suppression is not above 0.026.

On to G61U C75U G85A, for which the nonsense suppression came out at 1.04.

As for G73A C79U, the nonsense suppression was found to be 0.207.

G67A G78U: the nonsense suppression is 0.0411.

With G73C U76A, the nonsense suppression is not above 0.026.

For A62G C83A, the nonsense suppression is not above 0.026.

For U70C G86A, the nonsense suppression was not above 0.026.

For G61A C79U, the nonsense suppression was determined as 0.209.

On to G61A C79G, for which the nonsense suppression was not above 0.026.

Take A60G G78A: the nonsense suppression came to 0.0542.

For A60G G78U, the nonsense suppression was determined as 0.0498.

With G73A A87U, the nonsense suppression amounted to 0.0409.

As to G65U G85A, the nonsense suppression is not above 0.026.

Consider G61C G88A, for which the nonsense suppression amounted to 0.0268.

On to G61C G88U, for which the nonsense suppression came out at 0.0792.

Consider U63G G69A, for which the nonsense suppression came to 0.116.

For the variant G61C C64U C68G G84A, the nonsense suppression is not above 0.026.

With G61U U63C, the nonsense suppression is 0.808.

Turning to G61U U63G, the nonsense suppression stood at 0.232.

As to G66A U76C C81U, the nonsense suppression is not above 0.026.

For the variant G65U G67A, the nonsense suppression was not above 0.026.

U63G U70C C75U: the nonsense suppression came out at 0.099.

Take A60G G84A: the nonsense suppression worked out at 0.269.

Take U63G C72U: the nonsense suppression turned out to be 0.0334.

Take U63A C68U: the nonsense suppression is 0.755.

For G73U C81U, the nonsense suppression was 0.0263.

Turning to A60U C79U, the nonsense suppression amounted to 0.761.

Take G61A G84C: the nonsense suppression was found to be 0.0752.

Regarding C75A, the nonsense suppression amounted to 0.996.

In the case of C75G, the nonsense suppression was 1.04.

For the variant C75U, the nonsense suppression was found to be 0.972.

Consider A60C C75U, for which the nonsense suppression came to 0.167.

On to U63A U76C, for which the nonsense suppression is 0.748.

Consider C72G G78A, for which the nonsense suppression was 0.0282.

For the variant U63G G73A, the nonsense suppression was 0.189.

For the variant G65C U76A, the nonsense suppression is not above 0.026.

Take U70A C80G: the nonsense suppression is not above 0.026.

For U70A C80U, the nonsense suppression was not above 0.026.

On to U76A C82U, for which the nonsense suppression was not above 0.026.

Regarding G66A G67A G86C, the nonsense suppression is not above 0.026.

In the case of C75A G78A, the nonsense suppression turned out to be 0.698.

In the case of C75A G78C, the nonsense suppression amounted to 1.

G67A C75A C79A: the nonsense suppression was determined as 0.203.

G61U G67U: the nonsense suppression was not above 0.026.

On to G61U G67A, for which the nonsense suppression amounted to 0.135.

For the variant G67A C75G, the nonsense suppression amounted to 0.194.

On to G67A U71C A89C, for which the nonsense suppression was not above 0.026.

In the case of U63G G78A, the nonsense suppression stood at 0.0891.

For U63G G78U, the nonsense suppression was 0.0445.

Consider A74G G78C G86C, for which the nonsense suppression is not above 0.026.

With G61A A62U G84U, the nonsense suppression was not above 0.026.

On to U71C C72G, for which the nonsense suppression was not above 0.026.

In the case of A62U C75G, the nonsense suppression was 0.201.

As for G69U G86C, the nonsense suppression was determined as 0.17.

For G61U C80U, the nonsense suppression turned out to be 0.677.

For G61A G78U, the nonsense suppression came to 0.0402.

Consider G73C C83A, for which the nonsense suppression is not above 0.026.

On to A60G U63A, for which the nonsense suppression turned out to be 0.163.

For G61A G65A, the nonsense suppression was 0.127.

For G65C G88A, the nonsense suppression is not above 0.026.

Turning to G61A G66C, the nonsense suppression was not above 0.026.

Turning to A60U G65C C81G, the nonsense suppression was 0.203.

Regarding U76A C80U, the nonsense suppression was 0.0419.

In the case of U71G A89U, the nonsense suppression is not above 0.026.

For G61C A89C, the nonsense suppression is not above 0.026.

With U63C C75U, the nonsense suppression amounted to 1.1.

On to U63C C75A, for which the nonsense suppression is 1.04.

Take A60G G69A: the nonsense suppression was 0.0526.

As to C64G C72U, the nonsense suppression is not above 0.026.

Consider A74C U76C G86A A89G, for which the nonsense suppression is not above 0.026.

As to A60U U76C, the nonsense suppression worked out at 1.05.

As for A62U G78A, the nonsense suppression worked out at 0.0537.

In the case of A74G C83G, the nonsense suppression was not above 0.026.

For U70A C83U, the nonsense suppression came out at 0.0439.

As for C75G G78C C83A, the nonsense suppression is not above 0.026.

With A62U, the nonsense suppression was found to be 0.193.

In the case of U63G G85A, the nonsense suppression worked out at 0.787.

Consider U63C C82U, for which the nonsense suppression came out at 0.449.

Turning to A60G G73C, the nonsense suppression was not above 0.026.

For the variant C72U C81A, the nonsense suppression was not above 0.026.

For the variant G61C G65A C68U, the nonsense suppression was not above 0.026.

As to G61A C68U G69A G73A, the nonsense suppression was not above 0.026.

In the case of G61U C82U, the nonsense suppression is 0.73.

As to G65A G73C, the nonsense suppression was not above 0.026.

On to G67A A74U, for which the nonsense suppression is 0.0276.

As to G61C C75A, the nonsense suppression was found to be 1.06.

Consider G61C C75G, for which the nonsense suppression is 1.21.

Turning to G61U U71A G86A, the nonsense suppression was not above 0.026.

In the case of G69C C77G, the nonsense suppression was not above 0.026.

Turning to A60G G66U, the nonsense suppression was 0.0286.

In the case of C72G G73A, the nonsense suppression was 0.0319.

With A74C C81U, the nonsense suppression was not above 0.026.

For G61A A89G, the nonsense suppression was 0.0396.

On to G61A A89C, for which the nonsense suppression stood at 0.0288.

With A60C G66C, the nonsense suppression is not above 0.026.
